Key:
Cruzipain [1] = target: T1, Cruzipain (Trypanosoma cruzi, UniProt P25779); assay: Inhibition of Trypanosoma cruzi cruzain by Flexstation microplate spectrofluorimetry
How it was run: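 Secondary 96-well assay: 0.4 nM cruzain in 0.1 M sodium acetate pH 5.5, 5 mM DTT, with or without 0.01% Triton X-100. Compound from 200x DMSO stock preincubated with enzyme 15 min. Reaction started with Z-Phe-Arg-AMC at 2.5 μM final (Km 2 μM) and followed for 5 min. Percent inhibition taken from initial rates versus a DMSO control. Each assay run at least twice.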

[2] = Inhibition of Beta-lactamase AmpC by quantitative high throughput screening
Cruzipain [3] = target: T1, Cruzipain; assay: Inhibition of Trypanosoma cruzi cruzain by quantitative high throughput screening
How it was run: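 1536-well qHTS in 100 mM acetate pH 5.5 with 5 mM DTT, 4 μL final volume. Two conditions: 0.01% Triton X-100 with 1.5 nM cruzain, or 0.00005% Triton with 3 nM cruzain. Seven compound concentrations from 57.5 μM to 3.7 nM, preincubated 15 min at room temperature. Then 2 μM Z-Phe-Arg-AMC added. Fluorescence (ex 340/em 450) read kinetically over 60 s. Initial-rate data fitted to a four-parameter Hill equation.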

T1 sequence (P25779 whole entry): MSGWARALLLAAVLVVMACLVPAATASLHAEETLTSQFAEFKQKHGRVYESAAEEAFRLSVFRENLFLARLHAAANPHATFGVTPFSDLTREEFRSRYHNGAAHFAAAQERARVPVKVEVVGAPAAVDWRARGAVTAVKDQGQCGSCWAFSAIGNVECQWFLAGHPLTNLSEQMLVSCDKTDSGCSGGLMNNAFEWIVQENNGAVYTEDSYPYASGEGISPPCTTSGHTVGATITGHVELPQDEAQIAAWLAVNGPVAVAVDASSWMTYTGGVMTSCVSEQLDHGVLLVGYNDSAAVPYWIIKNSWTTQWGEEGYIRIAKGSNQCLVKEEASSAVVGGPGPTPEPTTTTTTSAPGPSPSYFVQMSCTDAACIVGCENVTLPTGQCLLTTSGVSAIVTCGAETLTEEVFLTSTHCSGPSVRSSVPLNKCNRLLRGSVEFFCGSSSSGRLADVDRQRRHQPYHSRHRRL

SMILES | IC50 (Cruzipain [1]) [µM] | IC50 [2] [µM] | IC50 (Cruzipain [3]) [µM]
O=C(Nc1nc(-c2cccc(Br)c2)cs1)Oc1ccccc1 | 30 | – | –
CCN(Cc1ccccc1)c1nc2c(S(=O)(=O)c3ccccc3)nnn2c2ccc(Cl)cc12 | 12 | – | –
Cc1cc(NC(=O)Cc2cccs2)no1 | 30 | 13 | > 60
COc1ccc(/C=N/NC(=O)c2ccc(Br)cc2)cc1Cn1cc(Cl)cn1 | 12 | – | –
CCn1ccnc1C(O)c1cccc(OC)c1OC (configuration not stated) | > 120 | 4 | > 60
COc1ccc(S(=O)(=O)Nc2nc3ccccc3nc2NCc2ccc3c(c2)OCO3)cc1 | 12 | – | –
Cc1ccc(-c2csc(NC(=O)c3ccno3)n2)cc1 | > 120 | 8 | > 60
O=c1c(O)c(-c2ccc(O)c(O)c2)oc2cc(O)ccc12 [FISETIN] | 30 | 13 | > 60
O=C(CSc1nnc(-c2ccccc2)o1)N1CCN(c2ccccc2)CC1 | 30 | 13 | > 60
CCCCCCNC(=O)Nc1ccc(S(=O)(=O)Nc2ccc(CCNC[C@H](O)COc3ccc(O)cc3)cc2)cc1 [L-755507] | 12 | – | > 60
O=C(Nc1nc(-c2ccc(S(=O)(=O)N3CCCCCC3)cc2)cs1)c1cccs1 | 12 | 8 | > 60
Cc1ccc(NC(=O)CSC(N)=O)cc1Cl | > 120 | 13 | > 60
COc1ccc(C(=O)Nc2nncs2)c(OC)c1 | > 120 | 4 | > 60
C=C(C)CSc1cc(N)c(C#N)c(-c2ccc(C)cc2)c1C#N | 12 | 6 | > 60
O=C(COC(=O)c1cccc(Oc2ccccc2)c1)Nc1nnc(-c2ccccc2)o1 | 12 | 16 | > 60
Cc1ccc(Cl)cc1NC(=O)CCC(=O)Nc1cc(Cl)ccc1C | 12 | – | –
Cc1cc(NC(=O)c2cc(CC(C)C)on2)no1 | 120 | 4 | > 60
Cc1sc(NC(=S)NC(=O)C2CCCCC2)c(C(N)=O)c1C | 12 | – | –
Cn1cnnc1SCC(=O)Nc1sc2c(c1C(N)=O)CCC2 | 120 | 10 | > 60
CCSc1nnc(NC(=O)c2ccc(Br)s2)s1 | 12 | 10 | > 60
CCCCC/C=C\C/C=C\C/C=C\C/C=C\CCCC(=O)Nc1ccc(O)cc1 | 30 | 10 | > 60

SMILES | IC50 (Cruzipain [1]) [µM] | IC50 [2] [µM] | IC50 (Cruzipain [3]) [µM]
Cc1cccc(NS(=O)(=O)c2ccc(C)c(C(=O)OCC(=O)Nc3cc(C)on3)c2)c1 | 30 | 10 | > 60
Cc1cc(=O)oc2cc(OCC#N)ccc12 | > 120 | 4 | > 60
O=C(Nc1nc(-c2cccs2)cs1)c1ccc(S(=O)(=O)N2CCCC2)cc1 | 12 | 13 | > 60
O=C(Cn1c(=O)oc2ccccc21)Nc1oc(-c2ccccc2)c(-c2ccccc2)c1O | 12 | 13 | > 60
CCc1ccc(C(=O)CSC2=C(C#N)C(c3ccco3)C(C(C)=O)=C(C)N2)cc1 (configuration not stated) | 30 | 13 | > 60
N#Cc1c(-c2ccccc2)cc(-c2ccco2)c(C#N)c1N | 12 | 6 | > 60
O=C(CS[n+]1cc(-c2ccc(F)cc2)cs1)NC(=O)NCc1ccco1 | 60 | 3 | > 60
Cn1c(C(C#N)C(=O)c2sc3ccccc3c2Cl)nc2ccccc21 (configuration not stated) | 12 | 13 | > 60
c1ccc(-c2cc3c(NCC4COc5ccccc5O4)ncnc3s2)cc1 (configuration not stated) | 12 | – | –
Oc1cc(-c2ccc(Cl)c(Cl)c2)[nH]n1 | 12 | 13 | > 60
O=C(c1ccccc1)c1cn(CC(=O)N2CCCC2)c2ccccc12 | 120 | 4 | > 60
O=C(CSCc1ccc(Cl)cc1)c1ccco1 | 120 | 10 | > 60
O=C(COC(=O)c1cc(-c2ccco2)nc2ccccc12)NCc1ccc2c(c1)OCO2 | 30 | 13 | > 60
Cc1ccc(C(=O)Nc2nc(-c3cc(Cl)sc3Cl)cs2)cc1 | 12 | – | –
O=C(Nc1ccc(/N=N/c2ccccc2)cc1)c1cccc(Cl)c1 | 12 | – | –
NC(=O)SCC(=O)Nc1cccc(Cl)c1 | > 120 | 8 | > 60
O=C(c1ccc(OCCN2CCCCC2)cc1)c1c(-c2ccc(O)cc2)sc2cc(O)ccc12 [RALOXIFENE] | – | 5 | > 60
C=CCNC(=O)c1cc([N+](=O)[O-])cc2c(=O)[nH]c(Nc3ccc(Cl)c(Cl)c3)nc12 | – | 2 | > 60
COC(=O)c1ccc(-c2nc(-c3ccc(Br)o3)no2)cc1 | 30 | 4 | > 60
O=[N+]([O-])c1ccccc1S(=O)(=O)NC[C@H]1CC[C@H](CNCC2CCc3ccccc3C2)CC1 (some centres not stated) | > 120 | 13 | > 60
